Compounds with a hit are over-represented: about 2.2% of the library has one in this group of screens.
LEDGF integ inh: blocks HIV-1 LEDGF/p75-dependent DNA integration | 370,000 compounds, 0.64% hits | AID 743269 | inhibition, % at 3.7 µM | TR-FRET IN-LEDGF/p75 DNA integration, Eu/Cy5;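 active = inhibition above the screen-wide mean plus 3 SD, cut at about 13% in these data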;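 also: signal is the Cy5 over europium emission ratio at 671 and 618 nm; 0% = plate median of compound wells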
TCR CD3 inh: human TCR-CD3 binding inhibition; inhibition, % at 9.4 µM; 360,000 compounds, 0.37% hits; AID 651800; TAMRA-labeled TCR probe fluorescence, biochemical; in the data active = inhibition above about 19%;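 also: recombinant mutant TCR 2C K166C tagged with TAMRA read by polarization; 0% = receptor in buffer alone and 100% = receptor with positive control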
SIAE inh: human SIAE inhibition, primary screen. Q9HAT2. SIAE FP-Rh probe binding, fluorescence polarization. inhibition, % at 9.66 µM. 370,000 compounds, 0.69% hits. AID 1053197;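 active = inhibition above a cutoff: mean of compounds within the control limits plus 3 SD of those, cut at about 17% in these data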;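 also: 0% = plate median of compound wells and 100% = probe without SIAE protein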
HTRA1 inh: blocks human HTRA1 serine peptidase | Q92743 | recombinant HTRA1, FP-rhodamine activity-based probe, fluorescence polarization | inhibition, % at 5.96 µM | 340,000 compounds, 0.5% hits | AID 504803; in the data active = inhibition above about 36%;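 also: 0% = enzyme with DMSO and 100% = wells lacking enzyme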
mABHD4 FP: ABHD4 (mouse) inhibition, primary FP screen; inhibition, % at 8.92 µM; Q8VD66; 370,000 compounds, 0.54% hits; purified mABHD4, FP-Rh probe fluorescence polarization; AID 720543;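 active = inhibition exceeding the mean over every tested compound plus 3 SD, cut at about 30% in these data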;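 also: 0% = plate median of compound wells and 100% = S159A mutant with DMSO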
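Test system: mABHD4 protein; Read-out basis: % inhibition; Incubation: 45 min + 60 min at 25 °C; Repeats: single replicate; Technique: fluorescence polarization with parallel and perpendicular emission, 525/598 nm; Compound: 8.92 µM, single dose; Benchmarks: full inhibition S159A mutant plus DMSO, zero as sample-well median.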
TDP2 absorb: TDP2 (human) inhibition, absorbance primary screen. O95551. recombinant TDP2, T5PNP hydrolysis, p-nitrophenol absorbance 415 nm. inhibition, % at 12.8 µM. 370,000 compounds, 0.34% hits. AID 720702;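 active = inhibition above the mean of all tested compounds plus 3 SD, set per campaign, cut at about 25% in these data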;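 also: 0% = DMSO with enzyme and 100% = buffer with substrate but no TDP2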
Target sequence (O95551 whole entry, looked up): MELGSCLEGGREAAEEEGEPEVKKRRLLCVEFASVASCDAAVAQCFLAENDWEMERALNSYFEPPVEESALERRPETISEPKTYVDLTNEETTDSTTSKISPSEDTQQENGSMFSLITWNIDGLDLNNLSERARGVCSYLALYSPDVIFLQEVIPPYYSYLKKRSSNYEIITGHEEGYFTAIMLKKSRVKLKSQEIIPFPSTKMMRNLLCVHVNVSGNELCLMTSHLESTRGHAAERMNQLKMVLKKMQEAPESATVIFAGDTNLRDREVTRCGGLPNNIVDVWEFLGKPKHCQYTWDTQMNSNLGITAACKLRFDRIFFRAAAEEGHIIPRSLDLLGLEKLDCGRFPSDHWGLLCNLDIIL
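Assay system: Recombinant human TDP2 | Quantity: 120 nM TDP2 per well | Incubation: 2 h at 37 °C | Signal: Epi absorbance | Evaluation: Percent inhibition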
HTRA1 inh conf: HTRA1 (human) inhibition, confirmation. shares compounds with HTRA1 inh. recombinant HTRA1, FP-rhodamine activity-based probe, fluorescence polarization. inhibition, % at 5.96 µM. 1,600 compounds, 66% hits. AID 540248;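 active = mean inhibition over three repeats above a set limit taken from the earlier primary screen, cut at about 37% in these data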;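 also: 0% = HTRA1 with DMSO and 100% = wells lacking HTRA1; inhibitors block probe binding so polarization drops and inhibition rises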
The depositor's hits bear a star.

Screening O=C1/C(=C/c2ccc(O)c([N+](=O)[O-])c2)SC(=S)N1Cc1ccccc1 returned LEDGF integ inh 1, TCR CD3 inh 1, SIAE inh 3, HTRA1 inh 3, mABHD4 FP 5 and TDP2 absorb 11.
For COc1ccc(OC)c(NC(=O)C2(C)CCN2C(=O)CCC2CCCC2)c1 (configuration not stated) the results were LEDGF integ inh 0, TCR CD3 inh 3, SIAE inh 10, mABHD4 FP -3 and TDP2 absorb -4.
COc1cc(CNc2ccc(N3CCOCC3)cc2)cc(Br)c1OC was read as LEDGF integ inh 13, TCR CD3 inh -4, SIAE inh 12, HTRA1 inh 28, mABHD4 FP 13 and TDP2 absorb -8.
`COCc1c(C(=O)OCC(=O)c2ccc[nH]2)oc2ccccc12` gave LEDGF integ inh 2, TCR CD3 inh -5, SIAE inh -8, HTRA1 inh 2, mABHD4 FP -3 and TDP2 absorb 1.
`O=C1Nc2ccc(Br)cc2C12NNc1ccccc1O2` (configuration not stated) gave LEDGF integ inh 1, TCR CD3 inh 9, SIAE inh 16, HTRA1 inh 49*, mABHD4 FP 28, TDP2 absorb -10 and HTRA1 inh conf 62*.
Screening Brc1ccc(C=Nc2ccc(Nc3ccccc3)cc2)s1 returned HTRA1 inh 73* and HTRA1 inh conf 94*.
For Cn1c(N/N=C/c2c[nH]c3ccccc23)nc2ccccc21 the results were LEDGF integ inh -2, TCR CD3 inh 2, SIAE inh 11, HTRA1 inh 46*, mABHD4 FP 22, TDP2 absorb -10 and HTRA1 inh conf 27.
`COc1ccc(OC)c(-c2c3cc(O)c(=O)cc-3oc3cc(O)c(O)cc23)c1` gave HTRA1 inh 85* and HTRA1 inh conf 90*.
For O=[N+]([O-])c1ccccc1S(=O)(=O)Nc1cccc(S(=O)(=O)N2CCCC2)c1 the results were LEDGF integ inh -8, TCR CD3 inh -2, SIAE inh -3, HTRA1 inh 9, mABHD4 FP 3 and TDP2 absorb 4.
For CCOc1ccc2c(c1)-c1c(ssc1=S)C(C)(C)N2 the results were HTRA1 inh 46* and HTRA1 inh conf 61*.
COc1ccc(CSc2nnc(SCC(=O)Nc3ccc4c(c3)OCO4)s2)cc1 was read as LEDGF integ inh 0, SIAE inh -3, mABHD4 FP 0 and TDP2 absorb 5.
Screening Nn1c(SCC(=O)Nc2ccccc2-c2ccccc2)nnc1-c1cc(-c2ccc(F)cc2)n[nH]1 returned LEDGF integ inh -1, SIAE inh 1, mABHD4 FP -4 and TDP2 absorb -9.
O=C(N/N=C/c1cn(-c2ccccc2)nc1-c1cc2ccccc2o1)c1ccccc1Br was read as LEDGF integ inh -1, TCR CD3 inh -1, SIAE inh 1, HTRA1 inh -42, mABHD4 FP -17 and TDP2 absorb 1.
`Cc1ccc2ccc(C(Nc3cccc(C(F)(F)F)c3)c3cccnc3)c(O)c2n1` (configuration not stated) gave LEDGF integ inh -7, TCR CD3 inh -1, SIAE inh 4, HTRA1 inh 54*, mABHD4 FP 4, TDP2 absorb -2 and HTRA1 inh conf 61*.
`CCN(C(=O)Cn1nnc(-c2ccncc2)n1)c1ccccc1` gave LEDGF integ inh 6, SIAE inh 4, mABHD4 FP -3 and TDP2 absorb 8.
`Oc1ccc(/C=N/n2c(-c3ccco3)csc2=Nc2cccnc2)c(O)c1` gave LEDGF integ inh 2, TCR CD3 inh 3, SIAE inh 5, HTRA1 inh 8, mABHD4 FP 21 and TDP2 absorb -10.
Cc1ccc(NC2=Nc3ccccc3N3C2=Nc2c(c(C)nn2-c2ccccc2)C3c2ccc(O)c(O)c2)cc1 (configuration not stated) was read as LEDGF integ inh -4, TCR CD3 inh 0, SIAE inh -36, HTRA1 inh 37*, mABHD4 FP -23, TDP2 absorb 8 and HTRA1 inh conf 55*.
`O=C(/C(=N/N=C/c1ccc(O)c(O)c1)c1ccccc1)c1ccccc1` gave LEDGF integ inh -5, TCR CD3 inh 7, SIAE inh -20, HTRA1 inh 41*, mABHD4 FP 16, TDP2 absorb -4 and HTRA1 inh conf 78*.
Screening Cc1nn(-c2ccc(F)cc2)c2nc(N)c(C#N)c(-c3ccc(O)c(O)c3)c12 returned LEDGF integ inh 3, TCR CD3 inh 12, SIAE inh -14, HTRA1 inh 59*, mABHD4 FP -17, TDP2 absorb -4 and HTRA1 inh conf 62*.
For O=C1C=CC(=O)C(CNc2ccc(C(=O)OCc3ccccc3)cc2)=C1 the results were LEDGF integ inh 7, TCR CD3 inh 10, SIAE inh 6, HTRA1 inh 42*, mABHD4 FP 36*, TDP2 absorb 9 and HTRA1 inh conf 18.
`O/C=c1\ccc2cccc3nc(C(F)(F)F)nc1c23` gave LEDGF integ inh 5, TCR CD3 inh 2, SIAE inh 17, HTRA1 inh 43*, mABHD4 FP 28, TDP2 absorb -4 and HTRA1 inh conf 99*.
Screening CN(C)c1ccc(C=Cc2ccnc3c(O)cccc23)cc1 returned LEDGF integ inh 2, TCR CD3 inh -7, SIAE inh 23*, HTRA1 inh 63*, mABHD4 FP -3, TDP2 absorb 6 and HTRA1 inh conf 54*.
`CN1CCN(C(c2ccc(Cl)cc2)c2cc(Cl)c3cccnc3c2O)CC1` (configuration not stated) gave LEDGF integ inh -2, TCR CD3 inh -9, SIAE inh -4, HTRA1 inh 43*, mABHD4 FP -1, TDP2 absorb -20 and HTRA1 inh conf 87*.
`CCc1cc(C(=O)Nc2nc(-c3ccccn3)cs2)sc1C` gave LEDGF integ inh 10, TCR CD3 inh 2, SIAE inh -12, HTRA1 inh 37*, mABHD4 FP -4, TDP2 absorb -10 and HTRA1 inh conf 20.
For Cc1[nH]n(-c2ccccc2)c(=O)c1C(C[N+](=O)[O-])c1ccc(Br)cc1 (configuration not stated) the results were LEDGF integ inh -1, TCR CD3 inh 0, SIAE inh 8, HTRA1 inh -11, mABHD4 FP 8 and TDP2 absorb 22.
`CCC(c1ccc(O)c(O)c1)C(CC)c1ccc(O)c(O)c1` (configuration not stated) gave HTRA1 inh 59* and HTRA1 inh conf 68*.

Source: PubChem
